An excerpt weighted towards active compounds, which were near 0.89% of everything screened.
iPSC survival up = enhancers of single-cell hiPSC survival, primary screen, ATPlite luminescence | 360,000 tested, 0.044% active | 100% = ROCK inhibitor wells, 0% = DMSO | AID 602274, 2012 | survival enhancement, % at 20 µM; in the data active = survival enhancement above about 18%;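 note: cells exposed to compounds for 16 hours before the ATP read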
PG9 binder = binders of HIV-1 gp120 antibody PG9, primary screen, biochemical, TR-FRET. HIV-1 gp120 / PG9 antibody interaction. TR-FRET gp120-PG9 antibody binding. inhibition, % at 6.7 µM. 360,000 tested, 0.43% active. AID 624416, 2012; in the data active = inhibition above about 8.5%
ABCB6 inh MLPCN = ABCB6 transporter inhibitors, primary screen, K562-ABCB6 cells, flow cytometry, MLPCN library; ATP-binding cassette sub-family B member 6 (Homo sapiens), Q9NP58; K562-ABCB6 porphyrin accumulation, 1 h; active compounds read low; fluorescence ratio to DMSO, % at 10 µM; 360,000 tested, 0.19% active;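 active = fluorescence ratio to DMSO below 75%, the collection mean minus 3 SD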;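 note: signal is porphyrin accumulated inside mitochondria; 100% equals median channel fluorescence of DMSO control wells; lower ratio means ABCB6 inhibition with less porphyrin fluorescence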
Target sequence (Q9NP58 whole entry, looked up): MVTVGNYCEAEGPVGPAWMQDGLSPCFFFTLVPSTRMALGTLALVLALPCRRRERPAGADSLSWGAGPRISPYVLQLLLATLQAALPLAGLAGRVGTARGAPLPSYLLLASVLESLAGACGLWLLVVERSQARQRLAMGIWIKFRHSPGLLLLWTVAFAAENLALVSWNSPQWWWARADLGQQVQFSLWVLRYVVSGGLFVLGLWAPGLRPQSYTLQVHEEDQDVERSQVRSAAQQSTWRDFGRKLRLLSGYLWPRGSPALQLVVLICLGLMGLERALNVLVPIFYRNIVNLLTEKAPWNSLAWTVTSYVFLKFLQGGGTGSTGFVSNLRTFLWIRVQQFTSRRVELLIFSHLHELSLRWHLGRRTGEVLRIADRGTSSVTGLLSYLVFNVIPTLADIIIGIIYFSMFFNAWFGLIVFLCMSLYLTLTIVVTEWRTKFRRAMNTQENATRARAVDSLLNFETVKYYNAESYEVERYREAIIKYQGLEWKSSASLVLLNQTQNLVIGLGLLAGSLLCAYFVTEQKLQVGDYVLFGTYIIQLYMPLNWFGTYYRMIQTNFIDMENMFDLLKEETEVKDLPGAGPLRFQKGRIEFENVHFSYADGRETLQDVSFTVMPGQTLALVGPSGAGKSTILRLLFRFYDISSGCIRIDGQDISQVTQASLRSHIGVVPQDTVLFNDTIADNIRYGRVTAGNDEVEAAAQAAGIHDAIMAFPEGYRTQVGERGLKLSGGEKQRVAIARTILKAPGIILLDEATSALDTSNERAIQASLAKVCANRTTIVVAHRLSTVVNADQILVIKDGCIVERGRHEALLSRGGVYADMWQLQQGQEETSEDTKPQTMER
Arr AP2 block = inhibitors of beta-arrestin/AP2 binding, primary screen, biochemical, GPCR trafficking, flow cytometry | beta-arrestin 1 C-terminal peptide binding to AP2 beta2-adaptin appendage (human) | FITC-arrestin peptide / GST-AP2 beads; AP2 beta2 appendage carries R879A mutation | inhibition, % at 10 µM | 340,000 tested, 0.31% active;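 active = inhibition above a set limit, near 3 SD of compounds lacking own fluorescence, cut at about 54% in these data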;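 note: plate controls were DMSO wells for no effect and 5 µM unlabelled arrestin peptide for full effect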
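Assay system: GST-AP2 R879A bound to glutathione beads, E. coli-expressed; Medium: PBS with 0.05% Tween 20 and 0.1% BSA; Also added: fluorescein-tagged arrestin peptide at 50 nM final; Timing: 12 min plus 1 h, RT; Measured by: flow cytometry, FL1 (488/535 nm); Evaluation: percent drop in bead-associated FITC signal.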
PG9 binder conf = binders of anti-gp120 antibody PG9, confirmation, biochemical, TR-FRET; inhibition, % at 6.7 µM; 1,500 tested, 90% active; shares compounds with PG9 binder; TR-FRET PG9 antibody binding; in the data active = inhibition above about 9%
PGV04 Ab binding = binders of control antibody PGV04, counter-screen for PG9 antibody binder project, biochemical, TR-FRET, distinct HIV envelope site | shares compounds with PG9 binder | TR-FRET PGV04 antibody-gp120 binding | inhibition, % at 6.7 µM | 1,500 tested, 95% active | AID 651604, 2012; in the data active = inhibition above about 9.5%
Numbers without * were called inactive.

`COC(=O)c1sc(NC(=S)NNC(=O)c2c(Br)c(C)nn2C)c(C(=O)OC)c1C` gave iPSC survival up 0, PG9 binder 19*, ABCB6 inh MLPCN 104, Arr AP2 block 2, PG9 binder conf 7 and PGV04 Ab binding 10.0*.
Screening CCOc1cccc2cc(C(=O)Nc3cc(C)on3)c(=O)oc12 returned iPSC survival up 0, PG9 binder 15*, ABCB6 inh MLPCN 81, Arr AP2 block -7, PG9 binder conf 33* and PGV04 Ab binding 37*.
For O=C(C(=O)N1CCC(CNS(=O)(=O)c2ccc(F)c(F)c2)CC1)c1cc2ccccc2o1 the results were PG9 binder 0.
Screening O=C(Nc1ccc2c(c1)C(=O)NC2=O)c1cccc(Cl)c1 returned iPSC survival up -1, PG9 binder 17*, ABCB6 inh MLPCN 98, Arr AP2 block 3, PG9 binder conf 28* and PGV04 Ab binding 47*.
Screening COc1cccc(-c2ccc(C#N)c(SCC(=O)NCc3ccco3)n2)c1 returned iPSC survival up 0, PG9 binder 11*, ABCB6 inh MLPCN 99, Arr AP2 block 12, PG9 binder conf 20* and PGV04 Ab binding 36*.
For O=c1c2ccccc2nnn1Cc1ccco1 the results were PG9 binder -3.
For Cc1cccc(Nc2nn3c(=O)c4ccccc4nc3s2)c1 the results were iPSC survival up -4, PG9 binder 28*, ABCB6 inh MLPCN 97, Arr AP2 block 1, PG9 binder conf 62* and PGV04 Ab binding 69*.
Screening C[C@H]1CN([C@@H](C)CO)C(=O)CCCn2cc(nn2)CO[C@@H]1CN(C)S(=O)(=O)c1cn(C)cn1 returned PG9 binder -1.
N#Cc1c(-c2ccccc2)nc(SCc2ccc(Cl)cc2)[nH]c1=O was read as iPSC survival up 0, PG9 binder 1, ABCB6 inh MLPCN 97 and Arr AP2 block 2.
Screening CC(C)C(=O)Nc1nnc(NC(=S)Nc2ccccc2)s1 returned iPSC survival up 1, PG9 binder 2, ABCB6 inh MLPCN 102 and Arr AP2 block -11.
For Cc1ccc(O)c(C2=Nc3ccccc3N=C(c3ccco3)C2)c1 the results were iPSC survival up -2, PG9 binder 59*, ABCB6 inh MLPCN 107, Arr AP2 block 6, PG9 binder conf 55* and PGV04 Ab binding 69*.
Screening CCN1C(=O)/C(=C2/Sc3ccc(OC)cc3N2C)SC1=Nc1ccc(OC)cc1 returned iPSC survival up -1, PG9 binder -2, ABCB6 inh MLPCN 102 and Arr AP2 block 8.
`Cc1ccc(C2=Nc3ccccc3N=C(c3ccco3)C2)c(O)c1` gave iPSC survival up -2, PG9 binder -3, ABCB6 inh MLPCN 104 and Arr AP2 block 14.
For COc1ccc(/C=C/c2c(-c3ccc(OC)cc3)sc3ccc(N4CCOCC4)cc23)cc1 the results were iPSC survival up -1, ABCB6 inh MLPCN 95 and Arr AP2 block 3.
For CC(C)c1nnc(NC(=O)c2ccc3ccccc3c2)s1 the results were iPSC survival up 0, PG9 binder 11*, ABCB6 inh MLPCN 98, Arr AP2 block -1, PG9 binder conf 18* and PGV04 Ab binding 32*.
`CC(C)CCNC(=O)c1cc2c(=O)[nH]c3ccccc3c2s1` gave iPSC survival up 0, PG9 binder 10.0*, ABCB6 inh MLPCN 100, Arr AP2 block -10, PG9 binder conf 17* and PGV04 Ab binding 21*.
For CC1CCCN(C(=O)c2ccc3c(=O)n4nc(Nc5ccccc5)sc4nc3c2)C1 (stereo not given) the results were iPSC survival up 3, PG9 binder -1 and ABCB6 inh MLPCN 92.
`COc1ccc(OCC2CN(Cc3ccccc3)S(=O)(=O)CCO2)cc1` (stereo not given) gave PG9 binder -3.
